Results published in ChEMBL document CHEMBL1151742, “Design, synthesis, and characterization of high-affinity, systemically-active galanin analogues with potent anticonvulsant activities” (J Med Chem, 2008).
The source made the active and inactive calls. The calls are words filed in the database; no cut-off is given here.

Experiments:
[1] = target: T1, Galanin receptor type 2 (Homo sapiens, UniProt O43603); assay: Binding affinity to human GalR2
T1 sequence (O43603 whole entry): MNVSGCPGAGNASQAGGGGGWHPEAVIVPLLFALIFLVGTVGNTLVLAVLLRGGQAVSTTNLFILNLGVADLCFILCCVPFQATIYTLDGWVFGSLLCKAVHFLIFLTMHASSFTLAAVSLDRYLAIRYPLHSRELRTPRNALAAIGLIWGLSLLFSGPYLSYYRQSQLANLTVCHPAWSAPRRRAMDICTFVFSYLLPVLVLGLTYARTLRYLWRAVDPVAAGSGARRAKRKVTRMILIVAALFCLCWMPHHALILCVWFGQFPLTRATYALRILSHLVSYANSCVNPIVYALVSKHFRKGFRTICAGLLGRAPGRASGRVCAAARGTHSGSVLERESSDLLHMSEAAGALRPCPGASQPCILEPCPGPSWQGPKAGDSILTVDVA

[2] = target: T2, Galanin receptor type 3 (Homo sapiens, UniProt O60755); assay: Binding affinity to human GalR3
T2 sequence (O60755 whole entry): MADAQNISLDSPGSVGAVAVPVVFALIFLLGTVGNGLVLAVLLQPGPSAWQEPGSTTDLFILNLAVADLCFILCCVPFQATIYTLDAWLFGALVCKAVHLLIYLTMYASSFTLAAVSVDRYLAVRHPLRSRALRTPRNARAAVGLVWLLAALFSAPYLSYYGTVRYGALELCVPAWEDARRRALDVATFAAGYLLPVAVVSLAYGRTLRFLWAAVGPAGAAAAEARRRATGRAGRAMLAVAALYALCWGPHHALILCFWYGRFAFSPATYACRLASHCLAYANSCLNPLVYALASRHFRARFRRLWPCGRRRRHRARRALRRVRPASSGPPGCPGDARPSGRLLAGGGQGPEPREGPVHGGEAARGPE

[3] = Partition coefficient, log D at pH 7.4 by shake-flask method; assay type: physicochemical; settings: octanol/water
Procedure, shortened: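 Shake-flask partitioning between water-saturated n-octanol and PBS pH 7.4. Peptide (0.4 mg) was reconstituted in 1 mL PBS, or in octanol if poorly water-soluble. Octanol peptide was taken as total minus aqueous, and logD = log([octanol]/[aqueous]). Four independent preparations per analogue.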

[4] = Metabolic stability in rat serum assessed as half life at pH 7.5; assay type: ADME, cell-free
Procedure, shortened: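 Peptide (final 20 µM) was incubated in 25% rat serum with 0.1 M Tris-HCl pH 7.5 at 37 °C, serum pre-warmed 10 min. Aliquots taken up to 8 h were quenched with 15% TCA in 40% isopropanol, held 15 min at -20 °C and centrifuged. Intact peptide was measured by reversed-phase HPLC peak area, and half-life was calculated from the disappearance.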

[5] = target: T1, Galanin receptor type 2; assay: Displacement of europium-labeled galanin from human GalR2 expressed in CHO-K1 cells; assay type: cell-based
[6] = test system: Mus musculus; assay: Anticonvulsant activity in CF1 mouse assessed as inhibition of 6 Hz corneal stimulation-induced limbic seizures at 4 mg/kg, ip administered 15 mins before 6 Hz corneal stimulation; assay type: functional, organism-based; parameters: dose 4 mg/kg; settings: Limbic system
Procedure, shortened: (§1)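 Each analogue given ip at 4 mg/kg to five groups of CF-1 mice (n = 4 per group), one group per time point. Seizure challenge was 6 Hz corneal stimulation (32 mA for 3 s, corneal electrodes) at 15, 30, 60, 120 or 240 min after dosing. A mouse without a limbic seizure (jaw chomping, vibrissae twitching, forelimb clonus, Straub tail) was counted as protected.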

[7] = test system: Mus musculus; assay: Anticonvulsant activity in CF1 mouse assessed as inhibition of 6 Hz corneal stimulation-induced limbic seizures at 4 mg/kg, ip administered 30 mins before 6 Hz corneal stimulation; assay type: functional, organism-based; parameters: dose 4 mg/kg; settings: Limbic system; procedure, shortened: as §1
[8] = test system: Mus musculus; assay: Anticonvulsant activity in CF1 mouse assessed as inhibition of 6 Hz corneal stimulation-induced limbic seizures at 4 mg/kg, ip administered 60 mins before 6 Hz corneal stimulation; assay type: functional, organism-based; parameters: dose 4 mg/kg; settings: Limbic system; procedure, shortened: as §1
[9] = test system: Mus musculus; assay: Anticonvulsant activity in CF1 mouse assessed as inhibition of 6 Hz corneal stimulation-induced limbic seizures at 4 mg/kg, ip administered 120 mins before 6 Hz corneal stimulation; assay type: functional, organism-based; parameters: dose 4 mg/kg; settings: Limbic system; procedure, shortened: as §1
[10] = test system: Mus musculus; assay: Anticonvulsant activity in CF1 mouse assessed as inhibition of 6 Hz corneal stimulation-induced limbic seizures at 4 mg/kg, ip administered 240 mins before 6 Hz corneal stimulation; assay type: functional, organism-based; parameters: dose 4 mg/kg; settings: Limbic system; procedure, shortened: as §1
[11] = target: T3, Galanin receptor type 1 (Homo sapiens, UniProt P47211); assay: Displacement of europium-labeled galanin from human GalR1 expressed in HEK293 EBNA cells; assay type: cell-based
T3 sequence (P47211 whole entry): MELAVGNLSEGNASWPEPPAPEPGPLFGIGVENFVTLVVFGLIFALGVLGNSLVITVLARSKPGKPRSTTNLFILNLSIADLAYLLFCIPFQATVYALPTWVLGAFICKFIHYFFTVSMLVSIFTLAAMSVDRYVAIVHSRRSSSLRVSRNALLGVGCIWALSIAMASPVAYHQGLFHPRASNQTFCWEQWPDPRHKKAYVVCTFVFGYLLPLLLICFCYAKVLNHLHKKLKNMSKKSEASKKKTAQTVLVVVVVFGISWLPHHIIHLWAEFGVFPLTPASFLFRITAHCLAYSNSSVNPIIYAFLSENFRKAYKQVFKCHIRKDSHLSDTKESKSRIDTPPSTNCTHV

[12] = test system: Mus musculus; assay: Anticonvulsant activity in intracerebroventricularly dosed pharmacoresistant epilepsy CF1 mouse model; assay type: functional
Procedure, shortened: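 Intracerebroventricular injection in mice, followed by the 6 Hz seizure model (32 mA). ED50 was determined in nmole with 95% CI.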

[13] = test system: Mus musculus; assay: Anticonvulsant activity in ip dosed CF1 mouse assessed as inhibition of 6 Hz corneal stimulation-induced limbic seizures; assay type: functional; settings: CF1, Limbic system
[14] = Toxicity in CF1 mouse assessed as motor function by rotarod test; assay type: organism-based; settings: in vivo

Compound | Kd [1] | Kd [2] | logD [3] | half-life [4] | Ki [5] | Activity [6] | Activity [7] | Activity [8] | Activity [9] | Activity [10] | Ki [11] | ED50 [12] | ED50 [13] | TD50 [14]
H-GWTLNSAGYLLGPHAVGNHRSFSDKNGLT-OH | 2.3 nM | 69 nM |  |  |  |  |  |  |  |  |  |  |  | 
CSCC[C@H](NC(=O)[C@H](CC(C)C)NC(=O)CNC(=O)[C@H](Cc1ccccc1)NC(=O)[C@H](Cc1ccccc1)NC(=O)[C@H](CCC(N)=O)NC(=O)[C@H](CCC(N)=O)NC(=O)[C@@H]1CCCN1C(=O)CNC(=O)[C@H](CC(C)C)NC(=O)[C@H](CC(C)C)NC(=O)[C@H](Cc1ccc(O)cc1)NC(=O)CNC(=O)[C@H](C)NC(=O)[C@H](CO)NC(=O)[C@H](CC(N)=O)NC(=O)[C@H](CC(C)C)NC(=O)[C@@H](NC(=O)[C@H](Cc1c[nH]c2ccccc12)NC(=O)CN)[C@@H](C)O)C(N)=O [GALANTIDE] | 1 nM | 40 nM |  |  |  |  |  |  |  |  |  |  |  | 
CCCCCCCCCCCCCCCC(=O)NCCCC[C@H](NC(=O)[C@H](C)NC(=O)[C@H](Cc1cnc[nH]1)NC(=O)[C@@H]1CCCN1C(=O)CNC(=O)[C@H](CC(C)C)NC(=O)[C@H](CC(C)C)NC(=O)[C@H](Cc1ccc(O)cc1)NC(=O)CNC(=O)[C@H](C)NC(=O)[C@H](CO)NC(=O)[C@H](CC(N)=O)NC(=O)[C@H](CC(C)C)NC(=O)[C@@H](NC(=O)[C@H](Cc1c[nH]c2ccccc12)NC(=O)CNC)[C@@H](C)O)C(N)=O |  |  | 1.55 | > 10 h | 160 nM | inactive | inactive | inactive | inactive | inactive |  |  |  | 
CCCCCCCCCCCCCCCC(=O)NCCCC[C@H](NC(=O)[C@H](CCCCN)NC(=O)[C@H](CCCCN)NC(=O)[C@H](CC(C)C)NC(=O)[C@H](CC(C)C)NC(=O)[C@H](Cc1ccc(O)cc1)NC(=O)CNC(=O)[C@H](C)NC(=O)[C@H](CO)NC(=O)[C@H](CC(N)=O)NC(=O)[C@H](CC(C)C)NC(=O)[C@@H](NC(=O)[C@H](Cc1c[nH]c2ccccc12)NC(=O)CNC)[C@@H](C)O)C(=O)N[C@@H](CCCCN)C(N)=O |  |  |  | > 10 h | 1320 nM |  | Active | Active |  | inactive | 306 nM |  |  | 
CC(C)C[C@H](NC(=O)[C@H](CC(C)C)NC(=O)[C@H](Cc1ccc(O)cc1)NC(=O)CNC(=O)[C@H](C)NC(=O)[C@H](CO)NC(=O)[C@H](CC(N)=O)NC(=O)[C@H](CC(C)C)NC(=O)[C@@H](NC(=O)[C@H](Cc1c[nH]c2ccccc12)NC(=O)CN)[C@@H](C)O)C(=O)NCC(=O)N1CCC[C@H]1C(=O)N[C@@H](Cc1cnc[nH]1)C(=O)N[C@@H](C)C(=O)N[C@H](C(N)=O)C(C)C |  |  | 0.66 | 0.13 h |  | inactive | inactive | inactive | inactive | inactive |  | 1.7 nmol |  | 
CNCC(=O)N[C@@H](Cc1c[nH]c2ccccc12)C(=O)N[C@H](C(=O)N[C@@H](CC(C)C)C(=O)N[C@@H](CC(N)=O)C(=O)N[C@@H](CO)C(=O)N[C@@H](C)C(=O)NCC(=O)N[C@@H](Cc1ccc(O)cc1)C(=O)N[C@@H](CC(C)C)C(=O)N[C@@H](CC(C)C)C(=O)NCC(=O)N1CCC[C@H]1C(=O)N[C@@H](CCCCN)C(=O)N[C@@H](CCCCN)C(=O)N[C@@H](CCCCN)C(=O)N[C@@H](CCCCN)C(N)=O)[C@@H](C)O |  |  | 0.4 | 4.6 h | 24 nM | inactive |  |  | inactive | inactive | 0.4 nM |  |  | 
CCCCCCCCCCCCCCCC(=O)NCCCC[C@H](NC(=O)[C@H](CCCCN)NC(=O)[C@H](CCCCN)NC(=O)[C@@H]1CCCN1C(=O)CNC(=O)[C@H](CC(C)C)NC(=O)[C@H](CC(C)C)NC(=O)[C@H](Cc1ccc(O)cc1)NC(=O)CNC(=O)[C@H](C)NC(=O)[C@H](CO)NC(=O)[C@H](CC(N)=O)NC(=O)[C@H](CC(C)C)NC(=O)[C@@H](NC(=O)[C@H](Cc1c[nH]c2ccccc12)NC(=O)CNC)[C@@H](C)O)C(=O)N[C@@H](CCCCN)C(N)=O |  |  | 1.26 | 9.4 h | 51.5 nM |  | Active | Active | Active | inactive |  |  | 0.8 mg/kg | 21 mg/kg
CC(C)C[C@H](NC(=O)[C@H](CC(C)C)NC(=O)[C@H](Cc1ccc(O)cc1)NC(=O)CNC(=O)[C@H](C)NC(=O)[C@H](CO)NC(=O)[C@H](CC(N)=O)NC(=O)[C@H](CC(C)C)NC(=O)[C@@H](NC(=O)[C@H](Cc1c[nH]c2ccccc12)NC(=O)CN)[C@@H](C)O)C(=O)NCC(=O)N1CCC[C@H]1C(=O)N1CCC[C@H]1C(=O)N1CCC[C@H]1C(=O)NCC(=O)N[C@@H](Cc1ccccc1)C(=O)N[C@@H](CO)C(=O)N1CCC[C@H]1C(=O)N[C@@H](Cc1ccccc1)C(=O)N[C@@H](CCCN=C(N)N)C(N)=O | 2 nM | 15 nM |  |  |  |  |  |  |  |  |  |  |  | 
